Source: the RNAGym collection of RNA variant scans (doi:10.1038/s41586-018-0170-7)

B1: tRNA (parent)
chain: GUUCCGUUGGCGUAAUGGUAACGCGUCUCCCUCCUAAGGAGAAGACUGCGGGUUCGAGUCCCGUACGGAACG

Variants of: B1
Assay: yeast fitness, log relative to wild type (ln ratio); higher = fitter; tRNA-Arg(CCU), competitive growth, 37 C, 1 M NaCl
Summary of the method: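 Fitness is the natural log of each genotype's generations divided by the wild type's. Generations were derived as OD-scaled log2 output/input frequency from 125 bp paired-end Illumina counts, weighting replicates by inverse variance. Pools of the tRNA-Arg(CCU) variant library, on a HIS3 centromeric plasmid in BY4742 lacking the chromosomal gene, grew ~6.5 generations (~26.5 h) in SC-HIS 1M NaCl at 37 °C after 4 generations in SC-HIS at 30 °C.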

| Variant | yeast fitness (ln) |
| --- | --- |
| C46U A70U | 0.00508 |
| C27U A43C C46U C66A A70G | -0.0609 |
| C27U A43C C46U C66A A70U | -0.0585 |
| C27U A43C C46U A69G C71U | -0.207 |
| A43C C46U C66A A70U | -0.0196 |
| A43C C46U C66A A70G | 0.00409 |
| A43C A70U C71U | -0.0836 |
| A43C C46U C71U | -0.00724 |
| C46U C66U A69G C71U | -0.396 |
| C27U A43C A70G | -0.0631 |
| C27U A43C A70U | -0.185 |
| A69G | -0.00462 |
| C27U C46U C66A C71U | -0.0951 |
| A43C C66U A70G C71U | -0.156 |
| C27U C46U C66A | -0.0465 |
| C27U C46U C66U | -0.0577 |
| A70U C71U | -0.0899 |
| C27U C46U C66U A69G A70G C71U | -0.166 |
| C27U C46U C66U A69G A70U | -0.104 |
| C27U C46U C66U A69G A70G | -0.197 |
| C66A A69G A70G | -0.0347 |
| C66A A69G A70U | -0.0115 |
| C46U C66U A69G A70G C71U | -0.084 |

| Variant | yeast fitness (ln) |
| --- | --- |
| A43C C46U C66A A69G A70G C71U | -0.103 |
| C27U A43C C46U C71U | -0.0385 |
| A43C C66U A70G | -0.0981 |
| A43C C66U A70U | -0.105 |
| A70G | -0.00424 |
| A70U | 0.00232 |
| C46U C66A A70U | 0.00705 |
| C46U C66A A70G | -0.0456 |
| C46U C66A A70U C71U | -0.022 |
| C66U A69G A70U C71U | -0.339 |
| C46U C66A A69G A70U | -0.0373 |
| C46U C66A A69G A70G | -0.0653 |
| C66U | -0.017 |
| C66A | -0.00943 |
| C27U A43C C46U A69G A70G C71U | -0.0917 |
| A43C C46U A69G | 0.00452 |
| C27U A43C C46U C66U A70U C71U | -0.333 |
| C27U A43C C66U A69G | -0.384 |
| C46U | 0.0114 |
| A43C A69G A70G C71U | -0.0742 |
| A43C C46U C66A C71U | -0.0684 |
| C27U A43C C46U C66U A69G A70U C71U | -0.391 |
| C46U A69G | -0.00396 |

| Variant | yeast fitness (ln) |
| --- | --- |
| C66A A69G C71U | -0.108 |
| A43C C66A C71U | -0.117 |
| C27U A43C C46U C66U A70G | -0.115 |
| C27U A43C C46U C66U A70U | -0.109 |
| A43C C66A A70G C71U | -0.105 |
| C27U A43C A70G C71U | -0.112 |
| C27U C46U C66A A69G A70G C71U | -0.156 |
| A43C C66U A69G A70U C71U | -0.365 |
| C27U A43C C46U C66U A69G | -0.204 |
| C46U C66A A69G A70G C71U | -0.0571 |
| C46U C66A A69G A70U C71U | -0.282 |
| C27U A43C C66U A70U C71U | -0.326 |
| C27U C66A A70U | -0.0748 |
| C27U C66A A70G | -0.0873 |
| A43C C46U | 0.00767 |
| C27U A43C C46U C66A C71U | -0.173 |
| C27U A43C C46U C66U A70G C71U | -0.206 |
| C46U C66U A69G | -0.104 |
| C27U A43C C66U A69G A70U C71U | -0.37 |
| A43C C46U C66A A69G C71U | -0.26 |
| C46U A69G A70G C71U | -0.237 |
| C66U A69G A70U | -0.0858 |
| C66U A69G A70G | -0.0718 |

| Variant | yeast fitness (ln) |
| --- | --- |
| C27U C46U C66A A70G C71U | -0.129 |
| C27U C46U C66U A69G A70U C71U | -0.485 |
| C46U A69G A70G | -0.0172 |
| C46U A69G A70U | -0.0401 |
| A43C C66A A70U C71U | -0.268 |
| A70G C71U | -0.0739 |
| C27U A43C C46U C66U C71U | -0.253 |
| C27U C66U A69G | -0.241 |
| C46U C66U A69G A70U C71U | -0.332 |
| C27U A43C C46U C66U A69G C71U | -0.361 |
| A43C C46U C66U A70G C71U | -0.149 |
| C27U C46U | -0.0139 |
| A43C C46U A69G C71U | -0.0511 |
| C46U C66A C71U | -0.0724 |
| A43C C66U C71U | -0.206 |
| C27U A43C C66A A69G A70G C71U | -0.369 |
| C46U C66A A70G C71U | -0.0671 |
| C66U A70G | -0.0949 |
| C66U A70U | -0.0848 |
| C27U A43C C46U C66A A70G C71U | -0.101 |
| C27U A69G A70U | -0.206 |
| C27U A69G A70G | -0.0809 |
| C27U C46U C66A A69G C71U | -0.262 |

| Variant | yeast fitness (ln) |
| --- | --- |
| C46U C66U A70U | -0.103 |
| C46U C66U A70G | -0.0429 |
| C27U A43C C66A A70G C71U | -0.234 |
| C66U A70U C71U | -0.135 |
| A43C C66U | -0.178 |
| A43C C66A | -0.0164 |
| A69G C71U | -0.0165 |
| C27U A43C C46U A70G C71U | -0.209 |
| C27U A43C C66A A69G A70U C71U | -0.513 |
| C27U A43C C66U A70G | -0.227 |
| C27U A43C C66U A70U | -0.147 |
| C27U A43C C66A C71U | -0.275 |
| C27U C66U A69G A70U C71U | -0.369 |
| C27U A43C C46U C66U A69G A70U | -0.285 |
| C27U A43C C46U C66U A69G A70G | -0.211 |
| A43C C66A A69G A70G | -0.154 |
| A43C C66A A69G A70U | -0.153 |
| C27U C46U C66A A69G A70U | -0.104 |
| C27U C46U C66A A69G A70G | -0.124 |
| C66A A70G C71U | -0.0666 |
| C66A C71U | -0.0269 |
| C46U A69G C71U | -0.00543 |
| C27U A70U C71U | -0.149 |

| Variant | yeast fitness (ln) |
| --- | --- |
| C27U A43C C66U A69G A70G C71U | -0.318 |
| A43C C66U A69G A70G C71U | -0.22 |
| A43C A70G | -0.022 |
| A43C A70U | -0.0384 |
| C66A A70U C71U | -0.0544 |
| A43C C46U A69G A70G C71U | -0.0835 |
| A43C A69G C71U | -0.138 |
| C46U C66A A69G C71U | -0.0675 |
| A43C C46U C66U A69G A70U C71U | -0.356 |
| C27U A43C C46U C66A A69G A70U C71U | -0.366 |
| A43C A69G | -0.0224 |
| C27U C66A A69G A70U | -0.15 |
| C27U C66A A69G A70G | -0.25 |
| A43C C46U A69G A70U | -0.133 |
| A43C C46U A69G A70G | -0.0166 |
| C27U C46U C66A A69G A70U C71U | -0.396 |
| C27U A69G A70U C71U | -0.294 |
| C27U A43C A70U C71U | -0.181 |
| A43C C46U C66A A69G A70U C71U | -0.341 |
| C46U A70G C71U | -0.0663 |
| A43C C66A A69G C71U | -0.226 |
